{
  "source": "ChEMBL document CHEMBL4392827",
  "about": "“Tryptamine derivatives disarm colistin resistance in polymyxin-resistant gram-negative bacteria” (Bioorg Med Chem, 2019)",
  "key": {"[1]": {"system": "Acinetobacter baumannii", "experiment": "Potentiation of colistin-induced antimicrobial activity against colistin-resistant Acinetobacter baumannii isolate 3942 assessed as fold reduction in colistin MIC at 60 uM incubated for 2 to 24 hrs under shaking condition in presence of 0.001% triton X-100 by broth microdilution assay", "assay_type": "functional"}, "[2]": {"system": "Escherichia coli", "experiment": "Potentiation of colistin-induced antimicrobial activity against colistin-resistant Escherichia coli ATCC 25922 expressing mcr1 gene assessed as fold reduction in colistin MIC at 60 uM after 18 hrs by broth microdilution assay", "assay_type": "functional", "procedure,_shortened": "(§1)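 Checkerboard-style resensitization following adapted CLSI broth microdilution. Bacteria were grown 4–6 h in CAMHB and subcultured to 5×10^5 CFU/mL. Adjuvant was added from DMSO stock and held constant while colistin was serially diluted in the dosed subculture. Plates were incubated stationary at 37°C for 18 h, then MICs were read. Fold reduction was taken relative to the colistin MIC without adjuvant.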"}, "[3]": {"system": "Klebsiella pneumoniae", "experiment": "Potentiation of colistin-induced antimicrobial activity against colistin-resistant Klebsiella pneumoniae isolate C3 assessed as fold reduction in colistin MIC at 60 uM incubated for 2 to 24 hrs under shaking condition in presence of 0.001% triton X-100 by broth microdilution assay", "assay_type": "functional"}, "[4]": {"system": "Acinetobacter baumannii", "experiment": "Potentiation of colistin-induced antimicrobial activity against colistin-resistant Acinetobacter baumannii isolate 3942 assessed as fold reduction in colistin MIC at 5 uM after 18 hrs by broth microdilution assay", "assay_type": "functional", "procedure,_shortened": "(§2)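 CLSI-adapted broth microdilution. Bacteria were grown 4–6 h in cation-adjusted Mueller-Hinton broth and subcultured to 5 ×10^5 CFU/mL. The subculture was dosed with adjuvant from DMSO stock at a constant final concentration, then colistin was added and serially diluted across wells. Plates were incubated stationary at 37°C for 18 h and the MIC recorded. Fold reduction is relative to the colistin MIC without adjuvant.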"}, "[5]": {"system": "Klebsiella pneumoniae", "experiment": "Potentiation of colistin-induced antimicrobial activity against colistin-resistant Klebsiella pneumoniae B9 assessed as fold reduction in colistin MIC at 60 uM after 18 hrs by broth microdilution assay", "assay_type": "functional", "procedure,_shortened": "as §1"}, "[6]": {"system": "Acinetobacter baumannii", "experiment": "Potentiation of colistin-induced antimicrobial activity against colistin-resistant Acinetobacter baumannii 4106 assessed as fold reduction in colistin MIC at 60 uM after 18 hrs by broth microdilution assay", "assay_type": "functional", "procedure,_shortened": "as §1"}, "[7]": {"system": "Acinetobacter baumannii", "experiment": "Potentiation of colistin-induced antimicrobial activity against colistin-sensitive Acinetobacter baumannii 5075 assessed as fold reduction in colistin MIC at 60 uM after 18 hrs by broth microdilution assay", "assay_type": "functional", "procedure,_shortened": "(§3)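 Bacteria grown 4–6 h in cation-adjusted Mueller-Hinton broth and diluted to 5 ×10^5 CFU/mL. Adjuvant from DMSO stock held at fixed 60 μM while colistin is twofold serially diluted in the same adjuvant-dosed broth. Plates sealed and kept stationary at 37°C for 18 h. Colistin MIC read and fold reduction taken relative to colistin alone.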"}, "[8]": {"system": "Acinetobacter baumannii", "experiment": "Toxicity in colistin-resistant Acinetobacter baumannii isolate 3942 at 60 uM after 18 hrs by broth microdilution assay", "assay_type": "organism-based"}, "[9]": {"system": "Klebsiella pneumoniae", "experiment": "Potentiation of colistin-induced antimicrobial activity against colistin-resistant Klebsiella pneumoniae isolate C3 assessed as fold reduction in colistin MIC at 10 uM after 18 hrs by broth microdilution assay", "assay_type": "functional", "procedure,_shortened": "as §2"}, "[10]": {"system": "Acinetobacter baumannii", "experiment": "Potentiation of colistin-induced antimicrobial activity against colistin-resistant Acinetobacter baumannii isolate 3942 assessed as fold reduction in colistin MIC at 30 uM incubated for 2 to 24 hrs under shaking condition in presence of 0.001% triton X-100 by broth microdilution assay", "assay_type": "functional"}, "[11]": {"system": "Klebsiella pneumoniae", "experiment": "Potentiation of colistin-induced antimicrobial activity against colistin-resistant Klebsiella pneumoniae isolate C3 after 18 hrs by broth microdilution assay", "assay_type": "functional, organism-based", "procedure,_shortened": "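Colistin MIC was determined by adapted CLSI broth microdilution in CAMHB (5×10^5 CFU/mL inoculum), with adjuvant held at fixed levels of 5, 10, 15, 20, 30, 40, 50 or 60 μM. Adjuvant was dosed from DMSO stock while colistin was serially diluted. Plates were incubated stationary at 37°C for 18 h. Fold reduction was taken versus colistin alone.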"}, "[12]": {"system": "Acinetobacter baumannii", "experiment": "Potentiation of colistin-induced antimicrobial activity against Acinetobacter baumannii ATCC 17978 assessed as fold reduction in colistin MIC at 60 uM after 18 hrs by broth microdilution assay", "assay_type": "functional", "procedure,_shortened": "as §3"}, "[13]": {"system": "Acinetobacter baumannii", "experiment": "Potentiation of colistin-induced antimicrobial activity against colistin-resistant Acinetobacter baumannii isolate 3942 assessed as fold reduction in colistin MIC at 40 uM after 18 hrs by broth microdilution assay", "assay_type": "functional", "procedure,_shortened": "as §2"}, "[14]": {"system": "Klebsiella pneumoniae", "experiment": "Potentiation of colistin-induced antimicrobial activity against colistin-resistant Klebsiella pneumoniae isolate A5 assessed as fold reduction in colistin MIC at 60 uM after 18 hrs by broth microdilution assay", "assay_type": "functional", "procedure,_shortened": "as §1"}, "[15]": {"experiment": "Hemolytic activity in sheep erythrocytes assessed as hemolysis at 100 uM incubated for 1 hr under shaking condition by UV-spectrophotometry", "assay_type": "ADME, cell-based, Ovis aries, Erythrocyte", "conditions": "read-out: Activity", "procedure,_shortened": "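Washed sheep erythrocytes (defibrinated blood spun, resuspended in PBS three times) diluted 10-fold in PBS containing compound from DMSO stock. DMSO negative control (0% lysis), 1% Triton X100 positive control (100% lysis). 1 h at 37°C with shaking, then spun 10 min at 10,000 rpm and supernatant diluted 1:40 in distilled water.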"}, "[16]": {"system": "Acinetobacter baumannii", "experiment": "Potentiation of colistin-induced antimicrobial activity against colistin-resistant Acinetobacter baumannii isolate 4112 assessed as fold reduction in colistin MIC at 60 uM after 18 hrs by broth microdilution assay", "assay_type": "functional", "procedure,_shortened": "as §1"}, "[17]": {"system": "Klebsiella pneumoniae", "experiment": "Potentiation of colistin-induced antimicrobial activity against colistin-resistant Klebsiella pneumoniae isolate C3 assessed as fold reduction in colistin MIC at 60 uM after 18 hrs by broth microdilution assay", "assay_type": "functional", "procedure,_shortened": "as §1"}, "[18]": {"system": "Klebsiella pneumoniae", "experiment": "Potentiation of colistin-induced antimicrobial activity against colistin-resistant Klebsiella pneumoniae isolate C3 assessed as fold reduction in colistin MIC at 30 uM incubated for 2 to 24 hrs under shaking condition in presence of 0.001% triton X-100 by broth microdilution assay", "assay_type": "functional"}, "[19]": {"system": "Escherichia coli", "experiment": "Toxicity in Escherichia coli ATCC 25922 after 18 hrs by broth microdilution assay", "assay_type": "organism-based", "conditions": "in vitro", "procedure,_shortened": "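Single-agent MIC per CLSI broth microdilution. Cells from a 4–6 h culture in cation-adjusted Mueller-Hinton broth adjusted to 5 ×10^5 CFU/mL. Compound (DMSO stock) added to 200 μM top concentration and twofold serially diluted six times, with an untreated control row. Plates sealed and incubated stationary at 37°C for 18 h before MIC read.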"}, "[20]": {"system": "Klebsiella pneumoniae", "experiment": "Potentiation of colistin-induced antimicrobial activity against colistin-resistant Klebsiella pneumoniae isolate C3 assessed as fold reduction in colistin MIC at 50 uM after 18 hrs by broth microdilution assay", "assay_type": "functional", "procedure,_shortened": "as §2"}, "[21]": {"system": "Acinetobacter baumannii", "experiment": "Induction of membrane permeabilization in colistin-resistant Acinetobacter baumannii isolate 3942 at 60 uM measured after 1 hr by SYTO-9/propidium iodide staining based fluorescence assay relative to control", "assay_type": "functional", "procedure,_shortened": "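Cells were grown overnight in CAMHB at 37°C, diluted 1:10 and grown 4 h more to an OD600 of ~0.3. They were pelleted, washed with sterile water and resuspended at 1/10 volume in water containing compound. After 1 h at 37°C with shaking, cells were washed and stained with SYTO-9/propidium iodide (1:1, 3 μL/mL) for 15 min at RT. Emission was read at 530 and 645 nm (excitation 485 nm), and the green/red ratio was expressed as % of the untreated control.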"}, "[22]": {"system": "Acinetobacter baumannii", "experiment": "Potentiation of colistin-induced antimicrobial activity against colistin-resistant Acinetobacter baumannii isolate 3942 assessed as fold reduction in colistin MIC at 15 uM after 18 hrs by broth microdilution assay", "assay_type": "functional", "procedure,_shortened": "as §2"}},
  "data": [
    {"smiles": "O=C(NCc1c[nH]c2ccccc12)c1cc(Br)c(Br)[nH]1", "values": [
      {"measurement": "fold change (FC)", "setting": "[1]", "result": 1024},
      {"measurement": "fold change (FC)", "setting": "[2]", "result": 16},
      {"measurement": "fold change (FC)", "setting": "[3]", "result": 2048},
      {"measurement": "fold change (FC)", "setting": "[4]", "result": 0},
      {"measurement": "fold change (FC)", "setting": "[5]", "result": 2048},
      {"measurement": "fold change (FC)", "setting": "[6]", "result": 2048},
      {"measurement": "fold change (FC)", "setting": "[7]", "result": 4},
      {"measurement": "Activity", "setting": "[8]", "result": "Non-Toxic"},
      {"measurement": "fold change (FC)", "setting": "[9]", "result": 32},
      {"measurement": "fold change (FC)", "setting": "[10]", "result": 128},
      {"measurement": "Activity", "setting": "[11]", "result": "Dose-dependent effect"},
      {"measurement": "fold change (FC)", "setting": "[12]", "result": 4},
      {"measurement": "fold change (FC)", "setting": "[13]", "result": 256},
      {"measurement": "fold change (FC)", "setting": "[14]", "result": 512},
      {"measurement": "hemolysis at 1 h, 100 µM", "setting": "[15]", "result": "< 1", "unit": "%"},
      {"measurement": "fold change (FC)", "setting": "[16]", "result": 2048},
      {"measurement": "fold change (FC)", "setting": "[17]", "result": 2048},
      {"measurement": "fold change (FC)", "setting": "[18]", "result": 512},
      {"measurement": "MIC", "setting": "[19]", "result": "> 200", "unit": "µM"},
      {"measurement": "fold change (FC)", "setting": "[20]", "result": 512},
      {"measurement": "fold change (FC)", "setting": "[21]", "result": 1.9},
      {"measurement": "fold change (FC)", "setting": "[22]", "result": 8}
    ]}
  ]
}
